Peptide text beside a SMILES is read from it.
System: HsNAA10
Test: Nt acetyltransferase inhibitor assay
Assay type: biochemical
Conditions: Ki panel of human NATs
Method in brief: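 In vitro Nt-acetylation assay on purified human NAT enzymes. IC50 values were determined for NAA80. Ki values for the bisubstrate inhibitor were determined across a panel of human NATs. Each reaction was run at least three times, in triplicate. Errors are given as SD.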

CC[C@H](C)[C@H](NC(=O)[C@H](CC(=O)O)NC(=O)[C@H](CC(=O)O)NC(=O)[C@H](CC(=O)O)NC(=O)CSCCNC(=O)CCNC(=O)[C@H](O)C(C)(C)COP(=O)(O)OP(=O)(O)OC[C@H]1O[C@@H](n2cnc3c(N)ncnc32)[C@H](O)[C@@H]1OP(=O)(O)O)C(N)=O [CoA-Ac-DDDI-NH2] (HELM PEPTIDE1{[CC(C)(COP(=O)(O)OP(=O)(O)OC[C@H]1O[C@@H](n2cnc3c(N)ncnc32)[C@H](O)[C@@H]1OP(=O)(O)O)[C@@H](O)C(=O)[*:2]].[bAla].[O=C(CSCCN[*:1])[*:2]].D.D.D.I.[am]}$$$$V2.0)
Fold reduced potency for NAA10 compared with NAA80: 88 fold
